Results from ChEMBL document CHEMBL1133116, “Synthesis and evaluation of 17-aliphatic heterocycle-substituted steroidal inhibitors of 17alpha-hydroxylase/C17-20-lyase (P450 17)” (J Med Chem, 2000).

Key:
[1] = target: T1, Steroid 17-alpha-hydroxylase/17,20 lyase (Homo sapiens, UniProt P05093); experiment: Inhibition of Cytochrome P450 17 from human testicular microsomes at 2.5 uM; n.i. means no inhibition
T1 sequence (P05093 whole entry): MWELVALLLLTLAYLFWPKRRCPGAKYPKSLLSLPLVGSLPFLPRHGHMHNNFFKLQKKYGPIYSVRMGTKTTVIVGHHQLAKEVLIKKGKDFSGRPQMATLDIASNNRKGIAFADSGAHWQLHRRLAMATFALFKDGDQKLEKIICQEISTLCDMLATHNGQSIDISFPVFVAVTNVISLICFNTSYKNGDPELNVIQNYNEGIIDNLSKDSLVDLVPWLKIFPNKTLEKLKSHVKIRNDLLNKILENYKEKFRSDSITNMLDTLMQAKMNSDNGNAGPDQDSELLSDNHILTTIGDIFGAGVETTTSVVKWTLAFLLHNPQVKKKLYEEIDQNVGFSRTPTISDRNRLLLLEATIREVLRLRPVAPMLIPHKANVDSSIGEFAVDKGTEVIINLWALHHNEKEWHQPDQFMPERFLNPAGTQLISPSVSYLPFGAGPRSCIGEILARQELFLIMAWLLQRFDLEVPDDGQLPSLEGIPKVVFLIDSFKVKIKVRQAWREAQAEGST
How it was run: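 Human testicular microsomes as P450 17 source, with progesterone in large excess (25 µM) as substrate. Inhibitor was tested at 2.5 µM. The 16α- and 17α-hydroxyprogesterone products were quantified by reverse-phase HPLC with UV detection. No lyase products form with the human enzyme. Values are means of at least two experiments.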

[2] = target: T2, Steroid 17-alpha-hydroxylase/17,20 lyase (Rattus norvegicus, UniProt P11715); experiment: Inhibition of Cytochrome P450 17 from rat testicular microsomes at 125 uM; n.i. means no inhibition
T2 sequence (P11715 whole entry): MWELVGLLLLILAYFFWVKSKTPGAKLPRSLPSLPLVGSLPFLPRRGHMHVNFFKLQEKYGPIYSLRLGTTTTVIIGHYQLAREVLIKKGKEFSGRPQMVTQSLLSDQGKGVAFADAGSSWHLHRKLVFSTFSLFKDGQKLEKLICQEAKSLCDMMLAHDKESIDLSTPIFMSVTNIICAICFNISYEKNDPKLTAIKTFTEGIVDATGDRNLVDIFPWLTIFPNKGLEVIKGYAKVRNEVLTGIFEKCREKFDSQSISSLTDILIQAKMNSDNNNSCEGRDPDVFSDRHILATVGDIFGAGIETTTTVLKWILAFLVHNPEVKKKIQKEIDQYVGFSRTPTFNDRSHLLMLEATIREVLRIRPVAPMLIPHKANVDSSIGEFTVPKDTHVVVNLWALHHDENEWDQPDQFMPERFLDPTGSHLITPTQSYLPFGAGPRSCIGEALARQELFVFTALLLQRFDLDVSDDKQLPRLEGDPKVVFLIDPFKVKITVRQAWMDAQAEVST
How it was run: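 Rat testicular microsomes as P450 17 source, with progesterone substrate at 25 µM. […] Products were quantified by reverse-phase HPLC with UV detection. Values are means of at least two experiments.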

IC50 [1]: Not Active
IC50 [2]: Not Active
Structure (SMILES): COC1CC[C@@]2(C)C(=CC[C@H]3[C@@H]4CC[C@@H](C5CO5)[C@@]4(C)CC[C@@H]32)C1 (some centres not stated)
